Changes are numbered by the printed parent chain. Where two headings read alike, the source gives them in different places.
What was measured:
[1] = molecular target: T1, CLC-0 E166C/K519M mutant (E127/K519M) (Torpedo marmorata, UniProt P21564, C212S/E166C/K519M); assay type: cell-based; conditions: for IC50: read-out: Apparent affinity (K1/2)
T1 sequence (P21564 1-805 E166C/C212S/K519M): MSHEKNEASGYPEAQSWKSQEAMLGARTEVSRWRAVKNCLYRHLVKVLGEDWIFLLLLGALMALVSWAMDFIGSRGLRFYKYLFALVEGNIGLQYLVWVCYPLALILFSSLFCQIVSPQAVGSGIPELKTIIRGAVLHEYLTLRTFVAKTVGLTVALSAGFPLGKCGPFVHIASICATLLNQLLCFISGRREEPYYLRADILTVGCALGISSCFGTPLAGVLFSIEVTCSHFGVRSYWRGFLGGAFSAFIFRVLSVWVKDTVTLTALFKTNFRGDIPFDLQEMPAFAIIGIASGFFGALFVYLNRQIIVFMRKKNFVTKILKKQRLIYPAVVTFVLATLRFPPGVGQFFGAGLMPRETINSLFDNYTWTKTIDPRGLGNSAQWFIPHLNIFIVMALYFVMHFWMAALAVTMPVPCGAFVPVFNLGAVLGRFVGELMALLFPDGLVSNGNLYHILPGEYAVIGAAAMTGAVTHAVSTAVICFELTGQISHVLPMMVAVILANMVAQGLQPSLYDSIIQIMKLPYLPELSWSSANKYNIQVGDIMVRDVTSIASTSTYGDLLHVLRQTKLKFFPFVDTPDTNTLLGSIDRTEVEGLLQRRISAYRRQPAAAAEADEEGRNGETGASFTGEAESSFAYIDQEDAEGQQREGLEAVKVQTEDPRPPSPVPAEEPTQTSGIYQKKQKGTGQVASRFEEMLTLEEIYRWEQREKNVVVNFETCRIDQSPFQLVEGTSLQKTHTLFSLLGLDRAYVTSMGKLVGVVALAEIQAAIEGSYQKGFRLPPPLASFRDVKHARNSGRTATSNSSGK
How it was run: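 CLC-0 mutants in the C212S background were transfected into HEK293 cells with lipofectamine and recorded 1–3 d later as excised inside-out patches. Both sides held 130 mM NaCl, 5 mM MgCl2, 10 mM HEPES and 1 mM EGTA, pH 7.4. CPA was perfused continuously onto the cytoplasmic face. Steady-state current over the last 10 ms was normalized to bracketing blocker-free controls and fitted to a Langmuir function for K1/2. Values are mean ± SEM of ~4–6 patches.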

[2] = molecular target: T2, CLC-0 E166C/E127Q/K519M mutant (Torpedo marmorata, UniProt P21564, C212S/E127Q/E166C/K519M); assay type: cell-based; conditions: for IC50: read-out: Apparent affinity (K1/2)
T2 sequence (P21564 1-805 E127Q/E166C/C212S/K519M): T1 sequence (P21564 1-805 E166C/C212S/K519M) with E127Q
How it was run: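 CLC-0 mutants (C212S background) were lipofectamine-transfected into HEK293 cells and recorded 1–3 d later from inside-out patches. Pipette and bath contained 130 mM NaCl, 5 MgCl2, 10 HEPES and 1 EGTA (pH 7.4). Test compound was perfused onto the cytoplasmic side. A +80 mV prepulse preceded steps to steady state. The last-10-ms current was normalized to bracketing blocker-free controls and fitted to a Langmuir function for K1/2.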

For `O=C(O)COc1ccc(Cl)cc1` [CPA, p-chlorophenoxy acetate], the IC50 ([1]; −40 mV) was 378 ± 7 µM, the IC50 ([1]; −60 mV) was 271 ± 5 µM and the IC50 ([1]; −80 mV) was 194 ± 4 µM. For the same compound, the IC50 ([1]; −100 mV) was 141 ± 5 µM, the IC50 ([1]; −120 mV) was 98 ± 4 µM and the IC50 ([1]; −140 mV) was 69 ± 4 µM. It also gave an IC50 ([1]; −160 mV) of 51 ± 4 µM, an apparent koff ([1]; −160 mV) of 10.5 s⁻¹ and an apparent kon ([1]; −160 mV) of 170000 M⁻¹ s⁻¹. It also gave an IC50 ([2]; −40 mV) of 457 ± 30 µM, an IC50 ([2]; −60 mV) of 240 ± 13 µM and an IC50 ([2]; −80 mV) of 132 ± 6 µM. The IC50 ([2]; −100 mV) was 75 ± 3 µM, the IC50 ([2]; −120 mV) was 47 ± 3 µM and the IC50 ([2]; −140 mV) was 31 ± 2 µM. For the same compound, the IC50 ([2]; −160 mV) was 22 ± 2 µM, the apparent koff ([2]; −160 mV) was 11.4 s⁻¹ and the apparent kon ([2]; −160 mV) was 460000 M⁻¹ s⁻¹.

— paper PMC2606940 (The Journal of General Physiology, 2009)
